Experimental data taken from PMC8829947 (ACS Omega, 2022).

Tests used:
[1] = target: NDM-1 (Klebsiella pneumoniae, UniProt C7C422); assay: In vitro enzyme inhibition assay, purified recombinant NDM-1; assay type: biochemical
In short: (§1)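 Purified recombinant enzyme at 4 nM was preincubated 5–10 min at RT with varying inhibitor concentrations. Buffer was 50 mM HEPES pH 7.5, 0.2% DMSO, 1% PEG 4000, with either 10 μM ZnSO4 or no zinc (Chelex-100-treated, 2 h, filtered). Reactions were started with nitrocefin (30 μM final, A490) or meropenem (50 μM final, A300) and followed 60 s. IC50 came from the linear portion of progress curves. Duplicates.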

[2] = Zn2+ affinity by competition with colorimetric PAR assay; assay type: binding; settings: for Kd: read-out: Kd,Zn2, PAR 100 μM, ZnSO4 10 μM, pH 7.5, 3 h at 25 °C
In short: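 The test compound was titrated into Chelex-100-treated 20 mM HEPES, 100 mM NaCl, pH 7.5, containing PAR 100 μM and ZnSO4 10 μM, then incubated 3 h at 25 °C. Zn2+ displacement from PAR was read as the fall in absorbance at 492 nm. Kd was estimated from the known PAR stability constant at pH 7.4.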

[3] = tested on: E. coli expressing blaNDM-1; assay: Meropenem rescue concentration, antimicrobial susceptibility test; assay type: cell-based, Escherichia coli; settings: for RC in MHB, NDM-1: rescue concentration at meropenem 2 μg/mL
In short: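 Checkerboard broth microdilution in Mueller–Hinton broth against E. coli carrying the plasmid-borne MBL gene. Meropenem used five 2-fold dilutions and the test compound six 2-fold dilutions, within 0.5–64 μg/mL; the test compound was dissolved in water or 50% methanol. Inoculum was adjusted to OD625 0.08–0.10, then diluted 200-fold. Incubation was 20 h static at 37 °C, read at OD600. RC is the compound concentration restoring susceptibility at meropenem 2 μg/mL. ≥2 replicates.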

[4] = target: VIM-2 (Escherichia coli, UniProt Q5U7L7); assay: In vitro enzyme inhibition assay, purified recombinant VIM-2; assay type: biochemical
In short: as §1

[5] = target: IMP-7; assay: In vitro enzyme inhibition assay, purified recombinant IMP-7; assay type: biochemical; settings: read-out: IC50 IMP-7 - Zn; Zn2+-depleted (Chelex-100-treated) buffer
In short: as §1

[6] = tested on: K. pneumoniae ATCC 33495::pGDP2 (NDM-1); assay: Meropenem rescue and MIC, antimicrobial susceptibility test; assay type: cell-based, Klebsiella pneumoniae; settings: rescue concentration at meropenem 2 μg/mL, MHB
[7] = tested on: E. coli BW25113 (WT); assay: Cell penetration / intracellular accumulation assay; assay type: cell-based, Escherichia coli; settings: 50 μM, wild-type E. coli
In short: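 E. coli BW25113 (wild type) cells were incubated with the test compound at 50 μM (reference chelator at 50 or 100 μM) for 10 min at 37 °C. Cells were spun through ice-cold silicone oil (12,000g, 2 min), resuspended in water and lysed by three freeze–thaw cycles. The debris pellet was extracted with MeOH. Pooled extracts were quantified by UPLC–Q-TOF targeted MS/MS against a calibration curve. Biological and technical triplicates.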

[8] = tested on: A. baumannii ATCC 17978::pROTO2 (NDM-1); assay: Meropenem rescue and MIC, antimicrobial susceptibility test; assay type: cell-based, Acinetobacter baumannii; settings: rescue concentration at meropenem 2 μg/mL
[9] = IC50 NDM-1 + Zn, Zn2+-supplemented (10 μM) buffer
[10] = IC50 NDM-1 - Zn, Zn2+-depleted (Chelex-100-treated) buffer

Chain of NDM-1 (C7C422 29-270, looked up, species assumed): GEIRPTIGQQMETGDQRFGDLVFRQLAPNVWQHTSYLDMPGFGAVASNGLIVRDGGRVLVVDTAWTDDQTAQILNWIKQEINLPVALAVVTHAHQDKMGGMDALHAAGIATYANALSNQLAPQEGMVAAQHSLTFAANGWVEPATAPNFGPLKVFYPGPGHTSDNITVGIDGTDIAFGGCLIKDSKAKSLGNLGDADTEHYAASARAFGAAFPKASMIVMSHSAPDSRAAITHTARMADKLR

Row | Compound | IC50 [1, 9] | IC50 [1, 10] | Kd [2] | RC in MHB, NDM-1 [3] | IC50 [4] | IC50 [5] | RC in MHB, K. pneumoniae ATCC 33495::pGDP2 (NDM-1) [6] | intracellular accumulation increase relative to AMA [7] | RC in MHB, A. baumannii ATCC 17978::pROTO2 (NDM-1) [8] | Zn2+ affinity (in words) ([2]; outside the detection range of the assay, estimated) | rescue concentration (RC), biological activity ([3]; meropenem 2 μg/mL, resistant E. coli, MBL not given)
1 | N[C@@H](CN[C@@H](CN[C@@H](Cc1ccc(OP(=O)(O)O)cc1)C(=O)O)C(=O)O)C(=O)O (mixture of isomers) [Compound 21, (S)-2-Amino-3-(((S)-1-carboxy-2-(((S)-1-carboxy-2-(4-(phosphonooxy)phenyl)ethyl)amino)ethyl)amino)propanoic Acid] | 54 ± 5.6 µM | 25.1 ± 8.3 µM | 0.0108 ± 0.0081 µM | 64 µg/mL |  |  |  |  |  |  | 
2 | NC(Cc1ccc(O)cc1)C(=O)N[C@@H](CN[C@@H](CN[C@@H](CC(=O)O)C(=O)O)C(=O)O)C(=O)O (stereo in doubt) [Compound 2, ((S)-2-(((S)-2-((R)-2-Amino-3-(4-hydroxyphenyl)propanamido)-2-carboxyethyl)amino)-2-carboxyethyl)-L-aspartic Acid] | > 100 µM | > 500 µM | 0.0014 ± 0.00056 µM | >64 µg/mL |  |  |  |  |  |  | 
3 | N[C@@H](CN[C@@H](CNC(CS)C(=O)O)C(=O)O)C(=O)O (stereo in doubt) [Compound 11, (S)-2-Amino-3-(((S)-1-carboxy-2-(((S)-1-carboxy-2-mercaptoethyl)amino)ethyl)amino)propanoic Acid] | 15.6 ± 0.2 µM | 21.5 ± 0.8 µM | 0.0002 ± 5e-05 µM | 32 µg/mL | 22 ± 1 µM | 328 ± 15 µM |  |  |  |  | 
4 | N[C@@H](CN[C@@H](CNC(CS)C(=O)O)C(=O)O)C(=O)O (stereo in doubt) [Compound 12, (S)-2-Amino-3-(((S)-1-carboxy-2-(((R)-1-carboxy-2-mercaptoethyl)amino)ethyl)amino)propanoic Acid] | 404 ± 18.2 µM | 5.8 ± 0.5 µM | 0.0044 ± 0.0018 µM | 32 µg/mL |  |  |  |  |  |  | 
5 | CC(C)(S)C(NC[C@H](NC[C@H](N)C(=O)O)C(=O)O)C(=O)O (stereo in doubt) [Compound 14, (R)-2-(((S)-2-(((S)-2-Amino-2-carboxyethyl)amino)-2-carboxyethyl)amino)-3-mercapto-3-methylbutanoic Acid] | 112 ± 4.8 µM | 185 ± 7.8 µM | 0.0026 ± 0.0004 µM | 32 µg/mL | 246 ± 17 µM | > 500 µM |  |  |  |  | 
6 | NCC(=O)N[C@@H](CN[C@@H](CN[C@@H](CC(=O)O)C(=O)O)C(=O)O)C(=O)O [Compound 1, ((S)-2-(((S)-2-(2-Aminoacetamido)-2-carboxyethyl)amino)-2-carboxyethyl)-L-aspartic Acid] | > 100 µM | > 500 µM | 0.0199 ± 0.0032 µM | >64 µg/mL |  |  |  |  |  |  | 
7 | CN[C@@H](CN[C@@H](CN[C@@H](CC(=O)O)C(=O)O)C(=O)O)C(=O)O [Compound 3, ((S)-2-Carboxy-2-(((S)-2-carboxy-2-(methylamino)ethyl)amino) Ethyl)-L-aspartic Acid] | 95.3 ± 3 µM | > 500 µM | 0.0087 ± 0.0009 µM |  |  |  |  |  |  |  | 
8 | N[C@@H](CN[C@@H](CN[C@@H](CC(=O)O)C(=O)O)C(=O)O)CSc1ccccc1 [Compound 4] | 12.5 ± 0.8 µM | 150 ± 16 µM | 0.0004 ± 7e-05 µM | 8 µg/mL | 246 ± 23 µM | 32 ± 3.1 µM | 8 μg/mL | 1.5 fold | 8 μg/mL |  | 
9 | Cc1ccc(SC[C@@H](N)CN[C@@H](CN[C@@H](CC(=O)O)C(=O)O)C(=O)O)cc1 [Compound 5, ((S)-2-(((S)-2-Amino-3-(P-tolylthio)propyl)amino)-2-carboxyethyl)-L-aspartic Acid] | 104 ± 2 µM | 97.2 ± 34.2 µM | 0.0014 ± 0.00056 µM | 32 µg/mL |  |  |  |  |  |  | 
10 | CCCSC[C@@H](N)CN[C@@H](CN[C@@H](CC(=O)O)C(=O)O)C(=O)O [Compound 7, ((S)-2-(((S)-2-Amino-3-(propylthio)propyl)amino)-2-carboxyethyl)-L-aspartic Acid] | 29.2 ± 1 µM | > 500 µM | 0.109 ± 0.04 µM | >64 µg/mL |  |  |  |  |  |  | 
11 | N[C@@H](CN[C@@H](CN[C@@H](CC(=O)O)C(=O)O)C(=O)O)CSCCO [Compound 8, ((S)-2-(((S)-2-Amino-3-((2-hydroxyethyl)thio)propyl)amino)-2-carboxyethyl)-L-aspartic Acid] | > 250 µM | > 500 µM | 0.06 ± 0.013 µM | 64 µg/mL |  |  |  |  |  |  | 
12 | N[C@@H](CN[C@@H](CN[C@@H](CC(=O)O)C(=O)O)CSc1ccccc1)C(=O)O [Compound 9, ((S)-2-(((S)-2-Amino-2-carboxyethyl)amino)-3-(phenylthio)propyl)-L-aspartic Acid] | 58 ± 5 µM | > 500 µM | 0.0023 ± 0.0019 µM | >64 µg/mL |  |  |  |  |  |  | 
13 | N[C@@H](CN[C@@H](CN[C@@H](Cc1c[nH]cn1)C(=O)O)C(=O)O)C(=O)O [Compound 10, (S)-2-Amino-3-(((S)-1-carboxy-2-(((S)-1-carboxy-2-(1H-imidazol-4-yl)ethyl)amino)ethyl)amino)propanoic Acid] | 21.7 ± 3.9 µM | 173 ± 3.9 µM |  | 8 µg/mL | 136 ± 5 µM | > 500 µM | 8 μg/mL |  | 4–8 μg/mL | subpicomolar or lower | 
14 | N[C@@H](CN[C@@H](CN[C@@H](CCS)C(=O)O)C(=O)O)C(=O)O [Compound 13, ((S)-2-(((S)-2-Amino-2-carboxyethyl)amino)-2-carboxyethyl)-L-homocysteine] | > 100 µM | > 1000 µM |  | 64 µg/mL |  |  |  |  |  |  | 
15 | NC(=O)C[C@H](NC[C@H](NC[C@H](N)C(=O)O)C(=O)O)C(=O)O [Compound 16, ((S)-2-(((S)-2-Amino-2-carboxyethyl)amino)-2-carboxyethyl)-L-asparagine] | 18.3 ± 0.7 µM | > 1000 µM | 0.001 ± 0.0001 µM | 16 µg/mL |  |  | 32 μg/mL |  | 16 μg/mL |  | 
16 | N=C(N)NCCC[C@H](NC[C@H](NC[C@H](N)C(=O)O)C(=O)O)C(=O)O [Compound 17, ((S)-2-(((S)-2-Amino-2-carboxyethyl)amino)-2-carboxyethyl)-L-arginine] | > 100 µM | > 1000 µM | 0.024 ± 0.006 µM | >64 µg/mL |  |  |  |  |  |  | 
17 | N[C@@H](CN[C@@H](CN[C@@H](CO)C(=O)O)C(=O)O)C(=O)O [Compound 19, (S)-2-Amino-3-(((S)-1-carboxy-2-(((S)-1-carboxy-2-hydroxyethyl)amino)ethyl)amino)propanoic Acid] | 80 ± 0.7 µM | > 1000 µM | 0.0045 ± 0.00175 µM | 32 µg/mL |  |  |  |  |  |  | 
18 | N[C@@H](CN[C@@H](CN[C@@H](Cc1ccc(O)cc1)C(=O)O)C(=O)O)C(=O)O [Compound 20, (S)-2-Amino-3-(((S)-1-carboxy-2-(((S)-1-carboxy-2-(4-hydroxyphenyl)ethyl)amino)ethyl)amino)propanoic Acid] | 38 ± 1.8 µM | 172 ± 1.5 µM | 0.00064 ± 0.00017 µM | 16 µg/mL |  |  | 64 μg/mL |  | 32 μg/mL |  | 
19 | N[C@@H](CN[C@@H](CN[C@H](C(=O)O)c1ccc(O)cc1)C(=O)O)C(=O)O [Compound 22, (S)-2-Amino-3-(((S)-1-carboxy-2-(((S)-carboxy(4-hydroxyphenyl)methyl)amino)ethyl)amino)propanoic Acid] | 283 ± 27.4 µM | 23 ± 3.6 µM | 0.0095 ± 0.0065 µM | >64 µg/mL |  |  |  |  |  |  | 
20 | N[C@@H](CN[C@@H](CN[C@@H](Cc1cccs1)C(=O)O)C(=O)O)C(=O)O [Compound 23, (S)-2-Amino-3-(((S)-1-carboxy-2-(((S)-1-carboxy-2-(thiophen-2-yl)ethyl)amino)ethyl)amino)propanoic Acid] | 42.2 ± 4.1 µM | 9.7 ± 1.7 µM | 0.0042 ± 0.0025 µM | 64 µg/mL |  |  |  |  |  |  | > 8 μg/mL
